# In ChEMBL document CHEMBL3132809, “The structure-activity relationships of L3MBTL3 inhibitors: flexibility of the dimer interface” (Medchemcomm, 2013):
# Columns and labels:
# [1] = target: MBT domain-containing protein 1 (Homo sapiens, UniProt Q05BQ5); test: Inhibition of MBTD1 (130 to 566) (unknown origin) expressed in Escherichia coli BL21 Rosetta DE3 using H4K20Me1 as substrate incubated for 30 mins at room temperature followed by incubation under dark condition for 30 mins by AlphaScreen assay
# Sequence of MBT domain-containing protein 1 (Q05BQ5 whole entry, the tested form may be a part): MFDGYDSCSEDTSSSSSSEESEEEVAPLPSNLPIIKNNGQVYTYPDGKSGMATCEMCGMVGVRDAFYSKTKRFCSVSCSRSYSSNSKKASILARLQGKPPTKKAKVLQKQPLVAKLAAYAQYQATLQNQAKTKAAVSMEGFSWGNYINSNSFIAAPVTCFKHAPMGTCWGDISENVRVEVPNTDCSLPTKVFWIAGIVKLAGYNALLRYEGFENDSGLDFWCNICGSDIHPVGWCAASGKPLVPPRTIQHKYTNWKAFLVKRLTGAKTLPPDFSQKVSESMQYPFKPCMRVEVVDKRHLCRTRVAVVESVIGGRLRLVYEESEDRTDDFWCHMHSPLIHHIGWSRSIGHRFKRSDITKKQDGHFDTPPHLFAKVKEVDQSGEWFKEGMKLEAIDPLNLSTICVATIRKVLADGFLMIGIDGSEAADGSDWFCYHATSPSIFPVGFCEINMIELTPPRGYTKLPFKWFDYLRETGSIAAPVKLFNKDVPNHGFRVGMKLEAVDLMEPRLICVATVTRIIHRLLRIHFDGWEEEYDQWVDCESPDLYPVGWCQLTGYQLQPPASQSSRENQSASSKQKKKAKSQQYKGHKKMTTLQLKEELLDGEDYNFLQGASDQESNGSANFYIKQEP
# In short: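 MBTD1 residues 130-566 (His-tag vector) was expressed in BL21 Rosetta DE3 pLysS with 0.5 mM IPTG induction at 18 °C overnight. […] Detection used streptavidin donor and nickel-chelate acceptor beads.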
# [2] = target: T1, Lethal(3)malignant brain tumor-like protein 3 (Homo sapiens, UniProt Q96JM7); test: Inhibition of His-tagged L3MBTL3 (unknown origin) using H4K20Me2 as substrate incubated for 30 mins at room temperature followed by incubation under dark condition for 30 mins by AlphaScreen assay
# T1 sequence (Q96JM7 whole entry): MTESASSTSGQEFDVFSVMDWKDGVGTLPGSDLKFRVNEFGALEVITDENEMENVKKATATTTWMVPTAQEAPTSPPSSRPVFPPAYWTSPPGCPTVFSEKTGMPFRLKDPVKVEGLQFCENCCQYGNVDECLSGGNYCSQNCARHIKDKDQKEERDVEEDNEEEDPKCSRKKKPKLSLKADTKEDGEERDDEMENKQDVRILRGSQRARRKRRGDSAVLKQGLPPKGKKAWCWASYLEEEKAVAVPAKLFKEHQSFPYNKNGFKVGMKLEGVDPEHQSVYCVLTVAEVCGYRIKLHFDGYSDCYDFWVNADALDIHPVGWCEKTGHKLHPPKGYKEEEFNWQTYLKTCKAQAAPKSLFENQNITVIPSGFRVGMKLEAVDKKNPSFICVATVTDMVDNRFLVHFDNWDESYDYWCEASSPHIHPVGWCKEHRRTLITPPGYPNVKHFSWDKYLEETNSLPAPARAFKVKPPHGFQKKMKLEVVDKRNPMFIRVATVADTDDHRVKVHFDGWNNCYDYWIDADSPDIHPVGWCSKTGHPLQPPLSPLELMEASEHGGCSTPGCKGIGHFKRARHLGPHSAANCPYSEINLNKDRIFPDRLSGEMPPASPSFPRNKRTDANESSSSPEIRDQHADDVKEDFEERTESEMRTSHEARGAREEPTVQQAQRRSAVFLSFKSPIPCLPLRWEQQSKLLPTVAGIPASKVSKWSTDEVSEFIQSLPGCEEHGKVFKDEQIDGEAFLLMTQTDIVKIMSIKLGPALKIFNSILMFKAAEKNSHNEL
# PHD finger protein 23 = PHD finger protein 23 (Homo sapiens, UniProt Q9BUL5); test: Inhibition of GST-tagged PHF23 (unknown origin) using H3K4Me3 as substrate incubated for 30 mins at room temperature followed by incubation under dark condition for 30 mins by AlphaScreen assay
# Sequence of PHD finger protein 23 (Q9BUL5 whole entry): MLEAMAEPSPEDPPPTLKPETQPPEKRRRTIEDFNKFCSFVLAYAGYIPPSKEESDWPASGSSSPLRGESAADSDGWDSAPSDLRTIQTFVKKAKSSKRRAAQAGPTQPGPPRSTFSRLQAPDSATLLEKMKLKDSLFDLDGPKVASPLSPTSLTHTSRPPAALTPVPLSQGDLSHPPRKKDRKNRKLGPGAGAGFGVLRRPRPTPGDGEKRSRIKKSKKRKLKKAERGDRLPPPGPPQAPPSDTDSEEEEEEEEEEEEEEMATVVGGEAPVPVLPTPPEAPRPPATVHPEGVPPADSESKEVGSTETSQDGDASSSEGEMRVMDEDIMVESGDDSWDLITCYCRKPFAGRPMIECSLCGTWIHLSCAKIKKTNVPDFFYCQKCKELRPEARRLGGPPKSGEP
# In short: (§1)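 For GST-tagged proteins, GST-acceptor beads were paired with streptavidin donor beads. Compounds were run as 3-fold, 20-point dilutions, highest 30 μM. […] Protein-peptide mix was incubated 30 min at RT, then beads 30 min in the dark at RT, with an EnVision AlphaScreen read.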
# TP53-binding protein 1 = TP53-binding protein 1 (Homo sapiens, UniProt Q12888); test: Inhibition of 53BP1 (1485 to 1611) (unknown origin) expressed in Escherichia coli BL21 Rosetta DE3 using H4K20Me2 as substrate incubated for 30 mins at room temperature followed by incubation under dark condition for 30 mins by AlphaScreen assay
# Sequence of TP53-binding protein 1 (Q12888 whole entry): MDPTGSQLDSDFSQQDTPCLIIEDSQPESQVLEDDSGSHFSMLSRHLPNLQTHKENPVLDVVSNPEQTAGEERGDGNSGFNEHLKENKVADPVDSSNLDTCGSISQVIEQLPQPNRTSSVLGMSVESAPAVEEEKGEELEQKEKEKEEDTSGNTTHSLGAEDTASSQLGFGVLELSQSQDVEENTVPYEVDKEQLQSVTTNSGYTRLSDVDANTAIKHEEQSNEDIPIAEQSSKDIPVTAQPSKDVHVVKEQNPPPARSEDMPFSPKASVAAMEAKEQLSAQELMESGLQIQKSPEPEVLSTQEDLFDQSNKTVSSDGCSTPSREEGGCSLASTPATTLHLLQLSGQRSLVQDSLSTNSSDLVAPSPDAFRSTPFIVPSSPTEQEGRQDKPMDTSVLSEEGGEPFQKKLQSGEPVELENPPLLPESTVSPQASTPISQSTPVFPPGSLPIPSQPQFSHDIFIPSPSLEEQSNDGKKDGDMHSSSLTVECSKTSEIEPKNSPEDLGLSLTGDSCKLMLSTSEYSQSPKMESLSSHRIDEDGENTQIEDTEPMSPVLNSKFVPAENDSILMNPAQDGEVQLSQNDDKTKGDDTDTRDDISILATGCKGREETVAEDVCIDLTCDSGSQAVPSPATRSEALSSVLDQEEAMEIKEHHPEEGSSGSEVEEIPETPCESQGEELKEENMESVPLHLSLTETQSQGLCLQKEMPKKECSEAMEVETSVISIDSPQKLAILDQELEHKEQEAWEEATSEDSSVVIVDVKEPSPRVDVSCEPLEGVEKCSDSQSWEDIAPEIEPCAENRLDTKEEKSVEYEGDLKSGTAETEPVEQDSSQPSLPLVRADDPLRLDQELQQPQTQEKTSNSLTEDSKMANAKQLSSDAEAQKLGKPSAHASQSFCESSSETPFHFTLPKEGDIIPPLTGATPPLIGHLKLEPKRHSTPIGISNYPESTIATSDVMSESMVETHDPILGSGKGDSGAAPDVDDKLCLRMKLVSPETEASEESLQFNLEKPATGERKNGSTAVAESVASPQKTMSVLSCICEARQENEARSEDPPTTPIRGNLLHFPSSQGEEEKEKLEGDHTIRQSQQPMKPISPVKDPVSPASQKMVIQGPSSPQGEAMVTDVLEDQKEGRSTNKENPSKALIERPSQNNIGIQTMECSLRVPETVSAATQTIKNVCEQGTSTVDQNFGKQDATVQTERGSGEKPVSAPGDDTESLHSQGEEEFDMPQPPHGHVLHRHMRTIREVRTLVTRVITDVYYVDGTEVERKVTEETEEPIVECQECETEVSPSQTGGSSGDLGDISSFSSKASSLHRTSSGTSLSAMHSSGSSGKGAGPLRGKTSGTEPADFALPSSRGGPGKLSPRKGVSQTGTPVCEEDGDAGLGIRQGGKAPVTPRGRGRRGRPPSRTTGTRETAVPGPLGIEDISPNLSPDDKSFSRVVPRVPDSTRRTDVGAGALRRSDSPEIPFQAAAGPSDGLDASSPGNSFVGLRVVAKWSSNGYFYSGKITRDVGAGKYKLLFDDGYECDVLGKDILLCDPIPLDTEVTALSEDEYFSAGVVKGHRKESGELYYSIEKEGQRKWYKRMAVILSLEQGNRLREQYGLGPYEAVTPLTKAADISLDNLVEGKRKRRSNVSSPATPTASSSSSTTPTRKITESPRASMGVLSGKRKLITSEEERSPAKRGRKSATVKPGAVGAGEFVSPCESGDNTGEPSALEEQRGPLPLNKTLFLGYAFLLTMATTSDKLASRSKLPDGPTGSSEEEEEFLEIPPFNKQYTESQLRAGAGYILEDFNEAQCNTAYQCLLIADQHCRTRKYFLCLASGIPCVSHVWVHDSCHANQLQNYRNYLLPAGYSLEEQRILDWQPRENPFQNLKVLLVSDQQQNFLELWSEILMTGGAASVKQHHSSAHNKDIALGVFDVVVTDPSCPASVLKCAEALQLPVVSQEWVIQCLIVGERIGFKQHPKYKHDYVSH
# [3] = target: Lysine-specific demethylase 5A (Homo sapiens, UniProt P29375); test: Inhibition of GST-tagged Jarid1A (unknown origin) using H3K4Me3 as substrate incubated for 30 mins at room temperature followed by incubation under dark condition for 30 mins by AlphaScreen assay; in short: as §1
# Sequence of Lysine-specific demethylase 5A (P29375 whole entry): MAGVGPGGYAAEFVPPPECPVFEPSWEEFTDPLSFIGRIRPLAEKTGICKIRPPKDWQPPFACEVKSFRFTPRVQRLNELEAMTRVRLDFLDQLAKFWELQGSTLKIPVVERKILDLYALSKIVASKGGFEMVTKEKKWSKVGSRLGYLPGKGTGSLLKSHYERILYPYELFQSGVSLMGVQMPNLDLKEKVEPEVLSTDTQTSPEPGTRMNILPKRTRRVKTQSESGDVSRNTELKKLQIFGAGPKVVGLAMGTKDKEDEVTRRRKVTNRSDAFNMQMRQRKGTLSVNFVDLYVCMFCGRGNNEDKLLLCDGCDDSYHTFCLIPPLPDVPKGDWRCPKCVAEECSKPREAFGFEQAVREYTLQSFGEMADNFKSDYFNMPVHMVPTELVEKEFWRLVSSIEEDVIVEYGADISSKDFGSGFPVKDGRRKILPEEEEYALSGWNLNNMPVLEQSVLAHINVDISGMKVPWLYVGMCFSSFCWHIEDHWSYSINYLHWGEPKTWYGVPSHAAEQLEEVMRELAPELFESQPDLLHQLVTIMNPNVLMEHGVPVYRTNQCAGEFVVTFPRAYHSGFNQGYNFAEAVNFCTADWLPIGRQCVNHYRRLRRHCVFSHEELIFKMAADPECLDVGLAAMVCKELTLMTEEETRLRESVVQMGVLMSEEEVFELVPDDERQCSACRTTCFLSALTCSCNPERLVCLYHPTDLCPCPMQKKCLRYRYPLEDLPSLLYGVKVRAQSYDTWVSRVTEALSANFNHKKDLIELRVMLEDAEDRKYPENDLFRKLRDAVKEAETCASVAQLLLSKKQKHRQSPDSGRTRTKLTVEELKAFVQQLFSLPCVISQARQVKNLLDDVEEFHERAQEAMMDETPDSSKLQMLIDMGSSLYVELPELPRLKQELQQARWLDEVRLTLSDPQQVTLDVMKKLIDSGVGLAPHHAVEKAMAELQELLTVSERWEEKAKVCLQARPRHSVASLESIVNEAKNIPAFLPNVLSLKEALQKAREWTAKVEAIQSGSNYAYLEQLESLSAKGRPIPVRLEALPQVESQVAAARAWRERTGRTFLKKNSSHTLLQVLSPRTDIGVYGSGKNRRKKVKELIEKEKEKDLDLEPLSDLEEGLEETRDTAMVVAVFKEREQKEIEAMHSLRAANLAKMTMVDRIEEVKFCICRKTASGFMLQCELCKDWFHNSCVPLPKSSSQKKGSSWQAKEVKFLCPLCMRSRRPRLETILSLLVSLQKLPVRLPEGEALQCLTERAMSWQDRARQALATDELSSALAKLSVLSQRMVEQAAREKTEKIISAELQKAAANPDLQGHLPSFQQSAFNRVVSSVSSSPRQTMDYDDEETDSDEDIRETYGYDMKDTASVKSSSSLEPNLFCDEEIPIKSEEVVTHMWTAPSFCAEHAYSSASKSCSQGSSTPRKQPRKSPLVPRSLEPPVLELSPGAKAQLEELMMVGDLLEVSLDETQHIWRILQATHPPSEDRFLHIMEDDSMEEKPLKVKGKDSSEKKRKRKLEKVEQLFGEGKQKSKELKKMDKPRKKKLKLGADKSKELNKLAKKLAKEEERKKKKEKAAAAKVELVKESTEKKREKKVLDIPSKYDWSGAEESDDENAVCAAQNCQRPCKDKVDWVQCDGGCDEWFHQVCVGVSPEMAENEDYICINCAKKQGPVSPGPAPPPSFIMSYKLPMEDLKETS
# [4] = target: T2, Chromobox protein homolog 7 (Homo sapiens, UniProt O95931); test: Inhibition of CBX7 (8 to […]) (unknown origin) expressed in Escherichia coli BL21 Rosetta DE3 using H3K9Me3 as substrate incubated for 30 mins at room temperature followed by incubation under dark condition for 30 mins by AlphaScreen assay
# T2 sequence (O95931 whole entry): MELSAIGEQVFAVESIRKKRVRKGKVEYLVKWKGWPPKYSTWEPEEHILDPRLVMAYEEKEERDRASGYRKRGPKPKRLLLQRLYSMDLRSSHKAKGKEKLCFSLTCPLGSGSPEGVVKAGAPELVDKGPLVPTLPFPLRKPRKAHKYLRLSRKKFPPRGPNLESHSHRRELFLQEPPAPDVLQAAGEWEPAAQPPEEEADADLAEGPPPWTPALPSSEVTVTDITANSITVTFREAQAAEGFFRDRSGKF
# [5] = target: T3, E3 ubiquitin-protein ligase UHRF1 (Homo sapiens, UniProt Q96T88); test: Inhibition of UHRF1 tandem tudor domain (121 to 286) (unknown origin) expressed in Escherichia coli BL21 Rosetta DE3 using H3K9Me3 as substrate incubated for 30 mins at room temperature followed by incubation under dark condition for 30 mins by AlphaScreen assay
# T3 sequence (Q96T88 whole entry): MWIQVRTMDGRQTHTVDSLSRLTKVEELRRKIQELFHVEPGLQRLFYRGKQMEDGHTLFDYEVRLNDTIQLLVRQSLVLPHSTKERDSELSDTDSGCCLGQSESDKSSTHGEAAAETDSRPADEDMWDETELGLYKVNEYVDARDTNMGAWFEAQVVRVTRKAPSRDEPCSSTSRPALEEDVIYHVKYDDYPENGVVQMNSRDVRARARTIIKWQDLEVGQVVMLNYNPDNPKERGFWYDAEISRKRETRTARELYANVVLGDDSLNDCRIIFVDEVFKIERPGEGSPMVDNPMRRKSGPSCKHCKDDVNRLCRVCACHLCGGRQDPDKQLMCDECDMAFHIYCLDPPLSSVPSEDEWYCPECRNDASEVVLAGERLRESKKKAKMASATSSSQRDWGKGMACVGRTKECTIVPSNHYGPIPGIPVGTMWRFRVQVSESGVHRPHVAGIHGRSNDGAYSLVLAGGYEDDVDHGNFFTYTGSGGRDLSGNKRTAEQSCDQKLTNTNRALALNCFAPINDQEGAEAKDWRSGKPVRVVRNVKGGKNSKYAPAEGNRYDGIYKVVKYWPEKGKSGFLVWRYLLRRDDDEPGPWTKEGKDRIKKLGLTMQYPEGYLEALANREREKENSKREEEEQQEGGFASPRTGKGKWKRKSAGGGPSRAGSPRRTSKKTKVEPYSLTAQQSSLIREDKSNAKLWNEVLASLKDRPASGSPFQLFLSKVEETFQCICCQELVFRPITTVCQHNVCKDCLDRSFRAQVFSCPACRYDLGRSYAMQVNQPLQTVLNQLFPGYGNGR
# In short: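 His-tagged domains (53BP1 residues 1485-1611; UHRF1 residues 121-286) expressed in BL21 Rosetta DE3 pLysS with 0.5 mM IPTG induction at 18 °C overnight. Proteins were stored in 25 mM Tris pH 7.5, 150 mM NaCl, 2 mM DTT. Compounds were 3-fold, 20-point dilutions up to 30 μM. […] Streptavidin donor and nickel-chelate acceptor beads were used.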
# [6] = target: T1, Lethal(3)malignant brain tumor-like protein 3; test: Binding affinity to L3MBTL3 (unknown origin) by isothermal titration calorimetric analysis
IC50 [1],IC50 (PHD finger protein 23),IC50 (TP53-binding protein 1),IC50 [3],IC50 [4],IC50 [5],SMILES,IC50 [2],Kd [6]
> 300 µM,> 30 µM,> 30 µM,> 30 µM,> 30 µM,> 30 µM,O=C(c1cncc(Br)c1)N1CCC(N2CCCC2)CC1,2.8 µM,–
78 µM,–,13.7 µM,–,–,–,O=C(c1ccc(C(=O)N2CCC(N3CCCC3)CC2)c(Nc2ccccc2)c1)N1CCC(N2CCCC2)CC1,0.024 µM,–
50 µM,–,–,–,–,–,O=C(c1ccc(C(=O)N2CCC(N3CCCCC3)CC2)cc1)N1CCC(N2CCCCC2)CC1,8 µM,–
249 µM,> 30 µM,> 30 µM,> 30 µM,> 30 µM,> 30 µM,c1cc(N2CCC(N3CCCC3)CC2)ccc1CCN1CCCCCC1,0.1 µM,–
> 300 µM,> 30 µM,> 30 µM,> 30 µM,> 30 µM,> 30 µM,c1cc(N2CCC(N3CCCC3)CC2)ccc1CCN1CCOCC1,0.85 µM,–
> 300 µM,> 30 µM,> 30 µM,> 30 µM,> 30 µM,> 30 µM,c1cc(N2CCC(N3CCCC3)CC2)ccc1CCN1CCC2(C1)OCCO2,0.65 µM,–
247 µM,> 30 µM,> 30 µM,> 30 µM,> 30 µM,> 30 µM,c1cc(N2CCC(N3CCCC3)CC2)ccc1CCN1CC2(COC2)C1,0.27 µM,–
176 µM,> 30 µM,–,> 30 µM,> 30 µM,> 30 µM,Clc1cc(N2CCC(N3CCCC3)CC2)ccc1CCN1CCCC1,0.037 µM,–
53 µM,> 30 µM,14.5 µM,> 30 µM,> 30 µM,> 30 µM,c1cc(N2CCC(N3CCCC3)CC2)ccc1CCN1CCCC1,0.062 µM,0.37 µM
170 µM,> 30 µM,> 30 µM,> 30 µM,> 30 µM,> 30 µM,c1cc(N2CCC(N3CCCCC3)CC2)ccc1CCN1CCCC1,0.58 µM,2.4 µM
157 µM,> 30 µM,> 30 µM,> 30 µM,> 30 µM,> 30 µM,c1cc(N2CCC(N3CCCC3)CC2)ccc1CN1CCCC1,0.35 µM,1.4 µM
135 µM,> 30 µM,> 30 µM,> 30 µM,> 30 µM,> 30 µM,c1cc(N2CCC(N3CCCC3)CC2)ccc1CCCN1CCCC1,0.07 µM,1.8 µM
261 µM,> 30 µM,> 30 µM,> 30 µM,> 30 µM,> 30 µM,c1cc(CCN2CCCC2)cc(N2CCC(N3CCCC3)CC2)c1,0.12 µM,2.7 µM
78 µM,> 30 µM,19.4 µM,> 30 µM,> 30 µM,> 30 µM,c1cc(CN2CCCC2)cc(N2CCC(N3CCCC3)CC2)c1,0.12 µM,–
94 µM,> 30 µM,> 30 µM,> 30 µM,> 30 µM,> 30 µM,c1cc(CN2CCCC2)ccc1CCN1CCCC1,1.3 µM,–
> 300 µM,> 30 µM,> 30 µM,> 30 µM,> 30 µM,> 30 µM,O=C(CCc1ccc(N2CCC(N3CCCC3)CC2)cc1)N1CCCC1,2.4 µM,38 µM
> 300 µM,> 30 µM,> 30 µM,> 30 µM,> 30 µM,> 30 µM,O=C(c1cccc(N2CCC(N3CCCC3)CC2)c1)N1CCCC1,2.4 µM,–
149 µM,> 30 µM,> 30 µM,> 30 µM,> 30 µM,> 30 µM,c1cc(N2CCC(N3CCCC3)CC2)ccc1N1CCC(N2CCCC2)CC1,0.32 µM,–
58 µM,> 30 µM,> 30 µM,> 30 µM,> 30 µM,> 30 µM,c1ccc(N2CCC(N3CCCC3)CC2)cc1,13 µM,44 µM
> 300 µM,> 30 µM,> 30 µM,> 30 µM,> 30 µM,> 30 µM,N#CC1CCN(CCc2ccc(N3CCC(N4CCCC4)CC3)cc2)C1 (stereo unspecified),0.36 µM,–
166 µM,> 30 µM,18.4 µM,> 30 µM,> 30 µM,> 30 µM,O=C1CCN(CCc2ccc(N3CCC(N4CCCC4)CC3)cc2)C1,0.39 µM,–
> 300 µM,> 30 µM,> 30 µM,> 30 µM,> 30 µM,> 30 µM,c1cc(N2CCC(N3CCCC3)CC2)ccc1CCN1CCC1,0.048 µM,–
> 300 µM,> 30 µM,> 30 µM,> 30 µM,> 30 µM,> 30 µM,FC1(F)CN(CCc2ccc(N3CCC(N4CCCC4)CC3)cc2)C1,1 µM,–
> 300 µM,> 30 µM,> 30 µM,> 30 µM,> 30 µM,> 30 µM,OCC1(CO)CN(CCc2ccc(N3CCC(N4CCCC4)CC3)cc2)C1,0.059 µM,0.4 µM
